Assay results published in ChEMBL document CHEMBL1817602, “Synthesis of benzo[3,4]azepino[1,2-b]isoquinolin-9-ones from 3-arylisoquinolines via ring closing metathesis and evaluation of topoisomerase I inhibitory activity, cytotoxicity and docking study” (Bioorg Med Chem, 2011).
Active and inactive are the calls of the source. The calls are words filed in the database; no cut-off is given here.

Legend:
Bos taurus [1] = organism: Bos taurus; assay: Inhibition of calf thymus topoisomerase 1-mediated relaxation of supercoiled pBR322 DNA at 20 to 100 uM after 30 mins using ethidium bromide staining by UV-light transillumination analysis
In short: (§1)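 Plasmid pBR322 (200 ng) with 0.3 U calf thymus topo I, compound at final 20 or 100 μM, 37 °C for 30 min in relaxation buffer (35 mM Tris–HCl pH 8.0, 72 mM KCl, MgCl2, DTT, spermidine, 0.01% BSA). Stopped with SDS loading mix, run on 1% agarose in TBE for 10 h, stained with ethidium bromide (0.5 μg/mL), and UV-visualized and quantitated. Scored semiquantitatively against camptothecin.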

SK-MEL-2 = assay: Cytotoxicity against human SK-MEL-2 cells after 48 hrs by MTT assay; assay type: functional, cell-based; details: SK-MEL-2, 48 h
In short: (§2)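 Cells seeded at 10^5 cells/mL in 100 µL RPMI-1640 with 10% FBS; compounds added at various concentrations after 24 h and incubated 48 h. MTT (5 mg/mL stock in PBS, 50 µL per well) was added for a further incubation. Medium was discarded, formazan dissolved in DMSO, and absorbance read at 540 nm.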

A549 = assay: Cytotoxicity against human A549 cells after 48 hrs by MTT assay; assay type: functional, cell-based; details: A549, 48 h; in short: as §2
SK-OV-3 = assay: Cytotoxicity against human SKOV3 cells after 48 hrs by MTT assay; assay type: functional, cell-based; details: SK-OV-3, 48 h; in short: as §2
HCT-15 = assay: Cytotoxicity against human HCT15 cells after 48 hrs by MTT assay; assay type: functional, cell-based; details: HCT-15, 48 h; in short: as §2
Bos taurus [2] = organism: Bos taurus; assay: Inhibition of calf thymus topoisomerase 1-mediated relaxation of supercoiled pBR322 DNA at 20 to 100 uM after 30 mins using ethidium bromide staining by UV-light transillumination analysis relative to camptothecin; in short: as §1

Q: What does the source list for C=CCn1c(-c2cc3c(cc2C=C)OCO3)cc2ccccc2c1=O?
A: inhibition (Bos taurus [1]): Active; IC50 (SK-MEL-2): 9.36 µM; IC50 (A549): 19.3 µM; IC50 (SK-OV-3): 13.6 µM; IC50 (HCT-15): 11.2 µM

Q: CC[C@@]1(O)C(=O)OCc2c1cc1n(c2=O)Cc2cc3ccccc3nc2-1 [CAMPTOTHECIN] was tested. Which inhibition (Bos taurus [1]) did it give?
A: Its inhibition is “Active”.

Q: And the IC50 (SK-MEL-2)?
A: The IC50 was 7.86 µM.

Q: And the IC50 (A549)?
A: Its IC50 is 0.091 µM.

Q: And the IC50 (SK-OV-3)?
A: Its IC50 is 2.54 µM.

Q: And the IC50 (HCT-15)?
A: The IC50 was 0.166 µM.

Q: What does the source list for C=CCn1c(-c2ccc(OC)cc2COCOC)cc2ccccc2c1=O?
A: inhibition (Bos taurus [1]): Active; IC50 (SK-MEL-2): 42.6 µM; IC50 (A549): > 100 µM; IC50 (SK-OV-3): > 100 µM; IC50 (HCT-15): 27.8 µM

Q: With C=CCn1c(-c2cc3c(cc2C=C)OCO3)cc2ccc(OC)c(OC)c2c1=O as the compound, how does the inhibition (Bos taurus [1]) read?
A: The inhibition was “inactive”.

Q: What about the IC50 (SK-MEL-2) of the same compound?
A: Its IC50 is greater than 100 µM.

Q: And the IC50 (A549)?
A: The IC50 was greater than 100 µM.

Q: What about the IC50 (SK-OV-3) of the same compound?
A: Its IC50 is greater than 100 µM.

Q: What about the IC50 (HCT-15) of the same compound?
A: The IC50 was greater than 100 µM.

Q: Which results are given for C=CCn1c(-c2cc3c(cc2C=O)OCO3)cc2ccccc2c1=O?
A: inhibition (Bos taurus [1]): Active; IC50 (SK-MEL-2): > 100 µM; IC50 (A549): 87.5 µM; IC50 (SK-OV-3): 56.9 µM; IC50 (HCT-15): 54.1 µM

Q: With C=CCn1c(-c2ccc(OC)cc2C=O)cc2ccccc2c1=O as the compound, how does the inhibition (Bos taurus [1]) read?
A: Its inhibition is “Active”.

Q: What about the IC50 (SK-MEL-2) of the same compound?
A: Its IC50 is 88.9 µM.

Q: And the IC50 (A549)?
A: Its IC50 is 88.1 µM.

Q: And the IC50 (SK-OV-3)?
A: Its IC50 is 65.5 µM.

Q: What about the IC50 (HCT-15) of the same compound?
A: Its IC50 is 56.5 µM.

Q: Which inhibition (Bos taurus [1]) does the source give for C=CCn1c(-c2cc(OC)c(OC)cc2C=O)cc2ccccc2c1=O here?
A: The inhibition was “Active”.

Q: What about the IC50 (SK-MEL-2) of the same compound?
A: Its IC50 is 67.6 µM.

Q: What about the IC50 (A549) of the same compound?
A: Its IC50 is 76.3 µM.

Q: And the IC50 (SK-OV-3)?
A: The IC50 was 85.5 µM.

Q: What about the IC50 (HCT-15) of the same compound?
A: Its IC50 is 77.5 µM.

Q: Which inhibition (Bos taurus [1]) does the source give for C=CCn1c(-c2cc(OC)c(OC)cc2COCOC)cc2ccccc2c1=O here?
A: Its inhibition is “Active”.

Q: What about the IC50 (SK-MEL-2) of the same compound?
A: Its IC50 is 75 µM.

Q: And the IC50 (A549)?
A: The IC50 was 88.1 µM.

Q: What about the IC50 (SK-OV-3) of the same compound?
A: The IC50 was 37.7 µM.

Q: And the IC50 (HCT-15)?
A: The IC50 was 78.7 µM.

Q: Which inhibition (Bos taurus [1]) does the source give for C=CCn1c(-c2cc3c(cc2COCOC)OCO3)cc2ccccc2c1=O here?
A: Its inhibition is “Active”.

Q: What about the IC50 (SK-MEL-2) of the same compound?
A: Its IC50 is 15.4 µM.

Q: And the IC50 (A549)?
A: The IC50 was 19.8 µM.

Q: And the IC50 (SK-OV-3)?
A: The IC50 was 29.5 µM.

Q: And the IC50 (HCT-15)?
A: Its IC50 is 36.1 µM.

Q: Which inhibition (Bos taurus [1]) does the source give for O=c1c2ccccc2cc2n1CC=Cc1cc3c(cc1-2)OCO3 here?
A: Its inhibition is “Active”.

Q: What about the IC50 (SK-MEL-2) of the same compound?
A: Its IC50 is 28.6 µM.

Q: What about the IC50 (A549) of the same compound?
A: Its IC50 is 17.1 µM.

Q: What about the IC50 (SK-OV-3) of the same compound?
A: The IC50 was 29.1 µM.

Q: What about the IC50 (HCT-15) of the same compound?
A: Its IC50 is 20.1 µM.

Q: COc1ccc2cc3n(c(=O)c2c1OC)CC=Cc1cc2c(cc1-3)OCO2 was tested. Which inhibition (Bos taurus [1]) did it give?
A: Its inhibition is “Active”.

Q: And the IC50 (SK-MEL-2)?
A: The IC50 was 2.54 µM.

Q: What about the IC50 (A549) of the same compound?
A: The IC50 was 7.45 µM.

Q: And the IC50 (SK-OV-3)?
A: The IC50 was 2.8 µM.

Q: And the IC50 (HCT-15)?
A: Its IC50 is 6.34 µM.

Q: C=CCn1c(-c2ccc(OC)cc2C=C)cc2ccccc2c1=O was tested. Which inhibition (Bos taurus [1]) did it give?
A: The inhibition was “Active”.

Q: And the IC50 (SK-MEL-2)?
A: Its IC50 is 11.6 µM.

Q: What about the IC50 (A549) of the same compound?
A: Its IC50 is 17.2 µM.

Q: What about the IC50 (SK-OV-3) of the same compound?
A: Its IC50 is 43.8 µM.

Q: What about the IC50 (HCT-15) of the same compound?
A: The IC50 was 22.8 µM.

Q: What does the source list for C=CCn1c(-c2cc(OC)c(OC)cc2C=C)cc2ccccc2c1=O?
A: inhibition (Bos taurus [1]): Active; IC50 (SK-MEL-2): 47.7 µM; IC50 (A549): 43.2 µM; IC50 (SK-OV-3): 35.5 µM; IC50 (HCT-15): 75.2 µM

Q: For C=CCn1c(-c2cc3c(cc2C=O)OCO3)cc2ccc(OC)c(OC)c2c1=O, which inhibition (Bos taurus [1]) is on record?
A: The inhibition was “Active”.

Q: And the IC50 (SK-MEL-2)?
A: Its IC50 is 71.2 µM.

Q: What about the IC50 (A549) of the same compound?
A: The IC50 was 85.1 µM.

Q: What about the IC50 (SK-OV-3) of the same compound?
A: The IC50 was 61.7 µM.

Q: What about the IC50 (HCT-15) of the same compound?
A: The IC50 was 63.9 µM.

Q: What does the source list for COc1cc2c(cc1OC)-c1cc3ccccc3c(=O)n1CC=C2?
A: inhibition (Bos taurus [1]): Active; IC50 (SK-MEL-2): 6.23 µM; IC50 (A549): 14.8 µM; IC50 (SK-OV-3): 11 µM; IC50 (HCT-15): 21.3 µM

Q: COc1ccc2c(c1)C=CCn1c-2cc2ccccc2c1=O was tested. Which inhibition (Bos taurus [1]) did it give?
A: Its inhibition is “Active”.

Q: And the IC50 (SK-MEL-2)?
A: The IC50 was 7.74 µM.

Q: And the IC50 (A549)?
A: Its IC50 is 6.48 µM.

Q: What about the IC50 (SK-OV-3) of the same compound?
A: The IC50 was 24.3 µM.

Q: And the IC50 (HCT-15)?
A: Its IC50 is 12.6 µM.

Q: Which results are given for COCOCc1cc2c(cc1-c1cc3ccccc3c(=O)[nH]1)OCO2?
A: IC50 (SK-MEL-2): 64.5 µM; inhibition (Bos taurus [2]): Active; IC50 (A549): 7.93 µM; IC50 (SK-OV-3): 22.9 µM; IC50 (HCT-15): 13.1 µM

Q: What does the source list for COCOCc1cc(OC)ccc1-c1cc2ccccc2c(=O)[nH]1?
A: inhibition (Bos taurus [1]): Active; IC50 (SK-MEL-2): 97.6 µM; IC50 (A549): 45.3 µM; IC50 (SK-OV-3): 75.5 µM; IC50 (HCT-15): 27.5 µM

Q: COCOCc1cc(OC)c(OC)cc1-c1cc2ccccc2c(=O)[nH]1 was tested. Which inhibition (Bos taurus [1]) did it give?
A: The inhibition was “Active”.

Q: What about the IC50 (SK-MEL-2) of the same compound?
A: The IC50 was 55.2 µM.

Q: And the IC50 (A549)?
A: Its IC50 is 85.1 µM.

Q: What about the IC50 (SK-OV-3) of the same compound?
A: Its IC50 is 87.7 µM.

Q: And the IC50 (HCT-15)?
A: Its IC50 is 73.7 µM.

Q: How did the inhibition (Bos taurus [1]) turn out when C=CCn1c(-c2cc3c(cc2COCOC)OCO3)cc2ccc(OC)c(OC)c2c1=O was run?
A: Its inhibition is “inactive”.

Q: What about the IC50 (SK-MEL-2) of the same compound?
A: Its IC50 is 27.4 µM.

Q: What about the IC50 (A549) of the same compound?
A: Its IC50 is 29.9 µM.

Q: And the IC50 (SK-OV-3)?
A: The IC50 was greater than 100 µM.

Q: And the IC50 (HCT-15)?
A: The IC50 was 28.2 µM.
